Legend:
Bacteroides fragilis [1] = experiment: Antimicrobial activity against Bacteroides fragilis after 48 hrs by agar dilution method; format: functional
How it was run: (§1)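 MICs on clinical anaerobe isolates by the CLSI agar dilution method. Inoculum of 10^5 CFU applied with a Steers replicator. Plates incubated 48 h at 37°C in an anaerobic chamber.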

[2] = system: Bacteroides thetaiotaomicron; experiment: Antimicrobial activity against Bacteroides thetaiotaomicron after 48 hrs by agar dilution method; format: functional; how it was run: as §1
Bacteroides caccae [3] = experiment: Antimicrobial activity against Bacteroides caccae after 48 hrs by agar dilution method; format: functional; how it was run: as §1
Bacteroides fragilis [4] = experiment: Antimicrobial activity against Bacteroides fragilis assessed as percent susceptible isolates after 48 hrs by agar dilution method; format: functional
Bacteroides fragilis [5] = experiment: Antimicrobial activity against Bacteroides fragilis assessed as percent resistant isolates after 48 hrs by agar dilution method; format: functional
How it was run: (§2)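 CLSI agar dilution on recent Korean clinical anaerobe isolates. Inoculum 10^5 CFU per spot by replicator. Plates incubated in an anaerobic chamber at 37°C for 48 h. For piperacillin plus tazobactam, tazobactam was held constant at 4 μg/ml. Resistance and susceptibility rates derived from MICs.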

[6] = system: Bacteroides thetaiotaomicron; experiment: Antimicrobial activity against Bacteroides thetaiotaomicron assessed as percent resistant isolates after 48 hrs by agar dilution method; format: functional; how it was run: as §2
Bacteroides caccae [7] = experiment: Antimicrobial activity against Bacteroides caccae assessed as percent susceptible isolates after 48 hrs by agar dilution method; format: functional
Bacteroides caccae [8] = experiment: Antimicrobial activity against Bacteroides caccae assessed as percent resistant isolates after 48 hrs by agar dilution method; format: functional; how it was run: as §2
[9] = system: Parabacteroides distasonis; experiment: Antimicrobial activity against Bacteroides distasonis assessed as percent susceptible isolates after 48 hrs by agar dilution method; format: functional
Phocaeicola vulgatus = experiment: Antimicrobial activity against Bacteroides vulgatus assessed as percent susceptible isolates after 48 hrs by agar dilution method; format: functional
Bacteroides ovatus [10] = experiment: Antimicrobial activity against Bacteroides ovatus assessed as percent susceptible isolates after 48 hrs by agar dilution method; format: functional
Bacteroides ovatus [11] = experiment: Antimicrobial activity against Bacteroides ovatus assessed as percent resistant isolates after 48 hrs by agar dilution method; format: functional; how it was run: as §2
Prevotella bivia [12] = experiment: Antimicrobial activity against Prevotella bivia after 48 hrs by agar dilution method; format: functional
How it was run: (§3)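 CLSI agar dilution (M11-A7); inoculum 10^5 CFU applied by replicator; plates incubated anaerobically 48 h at 37°C. For piperacillin-tazobactam, tazobactam held constant at 4 μg/ml.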

Prevotella buccae [13] = experiment: Antimicrobial activity against Prevotella buccae after 48 hrs by agar dilution method; format: functional; conditions: Segatella buccae; how it was run: as §3
Hoylesella oralis [14] = experiment: Antimicrobial activity against Prevotella oralis after 48 hrs by agar dilution method; format: functional; how it was run: as §3
Prevotella intermedia [15] = experiment: Antimicrobial activity against Prevotella intermedia assessed as percent susceptible isolates after 48 hrs by agar dilution method; format: functional; how it was run: as §3
Prevotella intermedia [16] = experiment: Antimicrobial activity against Prevotella intermedia assessed as percent resistant isolates after 48 hrs by agar dilution method; format: functional; how it was run: as §2
Prevotella bivia [17] = experiment: Antimicrobial activity against Prevotella bivia assessed as percent susceptible isolates after 48 hrs by agar dilution method; format: functional; how it was run: as §3
Prevotella bivia [18] = experiment: Antimicrobial activity against Prevotella bivia assessed as percent resistant isolates after 48 hrs by agar dilution method; format: functional; how it was run: as §2
Prevotella buccae [19] = experiment: Antimicrobial activity against Prevotella buccae assessed as percent susceptible isolates after 48 hrs by agar dilution method; format: functional, Segatella buccae; how it was run: as §3
Hoylesella oralis [20] = experiment: Antimicrobial activity against Prevotella oralis assessed as percent resistant isolates after 48 hrs by agar dilution method; format: functional; how it was run: as §2
Fusobacterium varium = experiment: Antimicrobial activity against Fusobacterium varium after 48 hrs by agar dilution method; format: functional; how it was run: as §3
Fusobacterium nucleatum = experiment: Antimicrobial activity against Fusobacterium nucleatum after 48 hrs by agar dilution method; format: functional; how it was run: as §3
Fusobacterium mortiferum = experiment: Antimicrobial activity against Fusobacterium mortiferum after 48 hrs by agar dilution method; format: functional; how it was run: as §3
[21] = system: Peptostreptococcus anaerobius; experiment: Antimicrobial activity against Peptostreptococcus anaerobius assessed as percent susceptible isolates after 48 hrs by agar dilution method; format: functional; how it was run: as §2
Parvimonas micra = experiment: Antimicrobial activity against Peptostreptococcus micros assessed as percent susceptible isolates after 48 hrs by agar dilution method; format: functional; how it was run: as §2
Anaerococcus prevotii [22] = experiment: Antimicrobial activity against Anaerococcus prevotii after 48 hrs by agar dilution method; format: functional; how it was run: as §1
Anaerococcus prevotii [23] = experiment: Antimicrobial activity against Anaerococcus prevotii assessed as percent resistant isolates after 48 hrs by agar dilution method; format: functional; how it was run: as §2
[24] = system: Peptoniphilus asaccharolyticus; experiment: Antimicrobial activity against Peptoniphilus asaccharolyticus after 48 hrs by agar dilution method; format: functional; how it was run: as §3
[25] = system: Peptoniphilus asaccharolyticus; experiment: Antimicrobial activity against Peptoniphilus asaccharolyticus assessed as percent susceptible isolates after 48 hrs by agar dilution method; format: functional; how it was run: as §3
[26] = system: Peptoniphilus asaccharolyticus; experiment: Antimicrobial activity against Peptoniphilus asaccharolyticus assessed as percent resistant isolates after 48 hrs by agar dilution method; format: functional; how it was run: as §2
Finegoldia magna [27] = experiment: Antimicrobial activity against Finegoldia magna after 48 hrs by agar dilution method; format: functional; how it was run: as §3
Finegoldia magna [28] = experiment: Antimicrobial activity against Finegoldia magna assessed as percent susceptible isolates after 48 hrs by agar dilution method; format: functional; how it was run: as §3
Finegoldia magna [29] = experiment: Antimicrobial activity against Finegoldia magna assessed as percent resistant isolates after 48 hrs by agar dilution method; format: functional; how it was run: as §2
Clostridioides difficile [30] = experiment: Antimicrobial activity against Clostridium difficile after 48 hrs by agar dilution method; format: functional
Clostridioides difficile [31] = experiment: Antimicrobial activity against Clostridium difficile assessed as percent susceptible isolates after 48 hrs by agar dilution method; format: functional
Clostridioides difficile [32] = experiment: Antimicrobial activity against Clostridium difficile assessed as percent resistant isolates after 48 hrs by agar dilution method; format: functional
Schaalia odontolytica = experiment: Antimicrobial activity against Actinomyces odontolyticus assessed as percent susceptible isolates after 48 hrs by agar dilution method; format: functional
Schaalia meyeri [33] = experiment: Antimicrobial activity against Actinomyces meyeri after 48 hrs by agar dilution method; format: functional; how it was run: as §1
Schaalia meyeri [34] = experiment: Antimicrobial activity against Actinomyces meyeri assessed as percent susceptible isolates after 48 hrs by agar dilution method; format: functional
Schaalia meyeri [35] = experiment: Antimicrobial activity against Actinomyces meyeri assessed as percent resistant isolates after 48 hrs by agar dilution method; format: functional; how it was run: as §2
Actinomyces naeslundii [36] = experiment: Antimicrobial activity against Actinomyces naeslundii after 48 hrs by agar dilution method; format: functional; how it was run: as §1
Actinomyces naeslundii [37] = experiment: Antimicrobial activity against Actinomyces naeslundii assessed as percent susceptible isolates after 48 hrs by agar dilution method; format: functional
Actinomyces naeslundii [38] = experiment: Antimicrobial activity against Actinomyces naeslundii assessed as percent resistant isolates after 48 hrs by agar dilution method; format: functional; how it was run: as §2
[39] = system: Bifidobacterium adolescentis; experiment: Antimicrobial activity against Bifidobacterium adolescentis after 48 hrs by agar dilution method; format: functional; how it was run: as §1
[40] = system: Bifidobacterium adolescentis; experiment: Antimicrobial activity against Bifidobacterium adolescentis assessed as percent susceptible isolates after 48 hrs by agar dilution method; format: functional
[41] = system: Bifidobacterium adolescentis; experiment: Antimicrobial activity against Bifidobacterium adolescentis assessed as percent resistant isolates after 48 hrs by agar dilution method; format: functional; how it was run: as §2
Bifidobacterium sp. = experiment: Antimicrobial activity against Bifidobacterium sp. assessed as percent resistant isolates after 48 hrs by agar dilution method; format: functional; how it was run: as §2
Eggerthella lenta = experiment: Antimicrobial activity against Eubacterium lentum assessed as percent resistant isolates after 48 hrs by agar dilution method; format: functional; how it was run: as §2
Eubacterium sp. = experiment: Antimicrobial activity against Eubacterium sp. after 48 hrs by agar dilution method; format: functional; how it was run: as §3

O=C(N[C@H](CO)[C@H](O)c1ccc([N+](=O)[O-])cc1)C(Cl)Cl [CHLORAMPHENICOL]
4 µg/mL: MIC50 (Bacteroides fragilis [1]) | MIC90 (Bacteroides fragilis [1]) | MIC [2] | MIC50 [2] | MIC (Bacteroides caccae [3]) | MIC50 (Bacteroides caccae [3]) | MIC50 (Prevotella bivia [12]) | MIC50 (Prevotella buccae [13]) | MIC50 (Hoylesella oralis [14]) | MIC50 (Anaerococcus prevotii [22]) | MIC90 [24] | MIC50 (Finegoldia magna [27]) | MIC90 (Finegoldia magna [27]) | MIC50 (Clostridioides difficile [30])
1 µg/mL: MIC (Schaalia meyeri [33]) | MIC50 (Schaalia meyeri [33]) | MIC (Actinomyces naeslundii [36]) | MIC50 (Actinomyces naeslundii [36]) | MIC [39] | MIC50 [39] | MIC (Eubacterium sp.) | MIC50 (Eubacterium sp.)
83%: Activity (Clostridioides difficile [31])
0%: Activity (Bacteroides fragilis [5]) | Activity [6] | Activity (Bacteroides caccae [8]) | Activity (Bacteroides ovatus [11]) | Activity (Prevotella intermedia [16]) | Activity (Prevotella bivia [18]) | Activity (Hoylesella oralis [20]) | Activity (Parvimonas micra) | Activity (Anaerococcus prevotii [23]) | Activity [26] | Activity (Finegoldia magna [29]) | Activity (Clostridioides difficile [32]) | Activity (Schaalia meyeri [35]) | Activity (Actinomyces naeslundii [38]) | Activity [41] | Activity (Bifidobacterium sp.) | Activity (Eggerthella lenta)
100%: Activity (Prevotella intermedia [15]) | Activity (Prevotella bivia [17]) | Activity (Prevotella buccae [19]) | Activity [21] | Activity [25] | Activity (Finegoldia magna [28])
0.13 µg/mL: MIC (Fusobacterium varium) | MIC (Fusobacterium nucleatum) | MIC (Fusobacterium mortiferum)
98%: Activity (Bacteroides fragilis [4]) | Activity (Bacteroides caccae [7]) | Activity [9] | Activity (Phocaeicola vulgatus) | Activity (Bacteroides ovatus [10])
16 µg/mL: MIC90 (Clostridioides difficile [30])
92%: Activity (Schaalia odontolytica) | Activity (Schaalia meyeri [34]) | Activity (Actinomyces naeslundii [37]) | Activity [40]
8 µg/mL: MIC90 [2] | MIC90 (Bacteroides caccae [3]) | MIC90 (Prevotella bivia [12]) | MIC90 (Prevotella buccae [13]) | MIC90 (Hoylesella oralis [14]) | MIC90 (Anaerococcus prevotii [22])
2 µg/mL: MIC50 [24] | MIC90 (Schaalia meyeri [33]) | MIC90 (Actinomyces naeslundii [36]) | MIC90 [39] | MIC90 (Eubacterium sp.)

CCN1CCN(C(=O)N[C@@H](C(=O)N[C@@H]2C(=O)N3[C@@H]2SC(C)(C)[C@@H]3C(=O)O)c2ccccc2)C(=O)C1=O [PIPERACILLIN]
11%: Activity (Prevotella bivia [18]) | Activity (Hoylesella oralis [20])
8 µg/mL: MIC50 (Bacteroides fragilis [1]) | MIC90 (Clostridioides difficile [30]) | MIC90 (Schaalia meyeri [33]) | MIC90 (Actinomyces naeslundii [36]) | MIC90 [39] | MIC90 (Eubacterium sp.)
0.06 µg/mL: MIC (Fusobacterium varium) | MIC (Fusobacterium nucleatum) | MIC (Fusobacterium mortiferum)
0.25 µg/mL: MIC90 (Anaerococcus prevotii [22])
0.125 µg/mL: MIC50 (Anaerococcus prevotii [22]) | MIC90 (Finegoldia magna [27])
> 256 µg/mL: MIC90 (Bacteroides fragilis [1]) | MIC90 [2] | MIC90 (Bacteroides caccae [3])
92%: Activity (Schaalia odontolytica) | Activity (Schaalia meyeri [34]) | Activity (Actinomyces naeslundii [37]) | Activity [40]
16 µg/mL: MIC50 (Prevotella bivia [12]) | MIC50 (Prevotella buccae [13]) | MIC50 (Hoylesella oralis [14])
4 µg/mL: MIC50 (Clostridioides difficile [30])
0%: Activity (Prevotella intermedia [16]) | Activity (Parvimonas micra) | Activity (Anaerococcus prevotii [23]) | Activity [26] | Activity (Finegoldia magna [29]) | Activity (Clostridioides difficile [32]) | Activity (Schaalia meyeri [35]) | Activity (Actinomyces naeslundii [38]) | Activity [41] | Activity (Bifidobacterium sp.) | Activity (Eggerthella lenta)
67%: Activity (Bacteroides fragilis [4])
42%: Activity (Bacteroides caccae [7]) | Activity [9] | Activity (Phocaeicola vulgatus) | Activity (Bacteroides ovatus [10])
51%: Activity [6] | Activity (Bacteroides caccae [8]) | Activity (Bacteroides ovatus [11])
1 µg/mL: MIC50 (Schaalia meyeri [33]) | MIC50 (Actinomyces naeslundii [36]) | MIC50 [39] | MIC50 (Eubacterium sp.)
27%: Activity (Bacteroides fragilis [5])
≤ 0.06 µg/mL: MIC50 [24] | MIC90 [24] | MIC50 (Finegoldia magna [27])
100%: Activity (Prevotella intermedia [15]) | Activity [21] | Activity [25] | Activity (Finegoldia magna [28]) | Activity (Clostridioides difficile [31])
128 µg/mL: MIC50 [2] | MIC50 (Bacteroides caccae [3]) | MIC90 (Prevotella bivia [12]) | MIC90 (Prevotella buccae [13]) | MIC90 (Hoylesella oralis [14])
78%: Activity (Prevotella bivia [17]) | Activity (Prevotella buccae [19])

Source: ChEMBL document CHEMBL1671716, “Antimicrobial susceptibility patterns for recent clinical isolates of anaerobic bacteria in South Korea” (2010)
